From PubChem BioAssay
B2AR ag – beta2AR agonists driving receptor internalization, primary screen, cell-based, FAP fluorogen, flow cytometry; response, % (test concentration not listed); Am2.2-beta2AR cells; Beta-2 adrenergic receptor (Homo sapiens), P07550; 340,000 compounds, 0.43% hits;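 active means response above a set limit, near 3 SD of response in nonfluorescent compounds, cut at about 42% in these data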
pCIP destab – p/CIP-EGFP fusion destabilizers, primary screen, fluorescence, F442A cells; 16 h; 290,000 compounds, 0.01% hits; Q05BA5; AID 1984, 2009; decrease of EGFP signal, % at 10 µM;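 active means EGFP signal decrease of at least 30% at 10 µM or well 3 SD below plate mean, unless failing retest; inactive means the rest, including hits failing retest or dose response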
Target sequence (Q05BA5 1-1403): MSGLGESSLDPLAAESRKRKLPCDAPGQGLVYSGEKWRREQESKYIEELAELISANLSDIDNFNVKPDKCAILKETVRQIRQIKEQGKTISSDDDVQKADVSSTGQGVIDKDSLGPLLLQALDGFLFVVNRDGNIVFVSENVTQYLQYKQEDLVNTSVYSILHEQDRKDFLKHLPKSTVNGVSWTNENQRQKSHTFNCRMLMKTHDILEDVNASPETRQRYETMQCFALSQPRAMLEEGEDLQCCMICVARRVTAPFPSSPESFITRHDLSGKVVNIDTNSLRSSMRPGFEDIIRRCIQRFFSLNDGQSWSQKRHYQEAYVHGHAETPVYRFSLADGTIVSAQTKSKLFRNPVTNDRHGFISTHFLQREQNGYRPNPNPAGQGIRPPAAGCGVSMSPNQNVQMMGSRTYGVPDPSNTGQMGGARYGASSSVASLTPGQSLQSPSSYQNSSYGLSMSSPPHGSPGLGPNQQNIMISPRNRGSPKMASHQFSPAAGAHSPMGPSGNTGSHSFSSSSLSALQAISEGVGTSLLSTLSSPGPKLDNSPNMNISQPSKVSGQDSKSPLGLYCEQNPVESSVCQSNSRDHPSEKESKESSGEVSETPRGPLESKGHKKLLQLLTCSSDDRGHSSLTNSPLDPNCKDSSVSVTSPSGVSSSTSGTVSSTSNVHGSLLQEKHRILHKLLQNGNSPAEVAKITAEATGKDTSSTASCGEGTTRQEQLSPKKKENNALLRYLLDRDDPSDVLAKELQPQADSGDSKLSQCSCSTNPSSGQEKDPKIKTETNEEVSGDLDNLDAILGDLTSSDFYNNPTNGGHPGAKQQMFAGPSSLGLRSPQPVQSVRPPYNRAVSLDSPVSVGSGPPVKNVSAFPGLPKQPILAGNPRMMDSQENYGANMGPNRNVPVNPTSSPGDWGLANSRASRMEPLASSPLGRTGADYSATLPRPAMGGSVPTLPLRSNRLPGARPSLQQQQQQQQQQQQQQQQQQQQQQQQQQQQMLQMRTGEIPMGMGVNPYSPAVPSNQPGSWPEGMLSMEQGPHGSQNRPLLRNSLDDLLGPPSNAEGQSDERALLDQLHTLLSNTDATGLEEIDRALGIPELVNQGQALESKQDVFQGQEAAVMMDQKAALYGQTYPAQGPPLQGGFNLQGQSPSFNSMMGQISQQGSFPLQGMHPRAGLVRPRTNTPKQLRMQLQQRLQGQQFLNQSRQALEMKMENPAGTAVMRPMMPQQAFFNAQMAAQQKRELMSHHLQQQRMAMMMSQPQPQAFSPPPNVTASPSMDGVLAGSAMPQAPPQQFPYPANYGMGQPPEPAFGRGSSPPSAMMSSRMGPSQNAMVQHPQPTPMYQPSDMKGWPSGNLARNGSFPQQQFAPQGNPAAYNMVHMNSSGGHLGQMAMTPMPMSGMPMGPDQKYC
CHOP UPR activ – activators of apoptotic CHOP UPR arm, primary screen, cell-based, CHO-CHOP luciferase reporter, luminescence, uHTS; UPR activation; percent of tunicamycin response over DMSO baseline; activation, % at 10 µM; 330,000 compounds, 0.34% hits; AID 449763, 2010;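 active means at 10 µM dose, activation of 40% or more, normalized to positive control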;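 further: 100% = tunicamycin at 10 µg/mL and 0% = DMSO alone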
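Assay system: CHO cells with stable CHOP pathway luciferase reporter; Buffer or medium: F12 plus 10% serum; Times: 16-18 h cell attachment, then 6 h compound exposure, 37 °C; Signal: luciferase luminescence; Read-out basis: percent activation relative to tunicamycin control; Control set: tunicamycin high control, DMSO low control.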
UPR XBP1 act – activators of adaptive XBP1 UPR arm, primary screen, cell-based, CHO-XBP1 luciferase reporter, luminescence, uHTS; IRE1-XBP1 UPR activation; percent of tunicamycin response, DMSO as zero; activation, % at 20 µM; 330,000 compounds, 0.33% hits; AID 463104, 2010;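 active means versus positive control, 20 µM dose yields 30% or more activation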;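 further: 100% = tunicamycin at 10 µg/mL and 0% = DMSO only wells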
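Material: CHO-XBP1 cells stably carrying IRE1-XBP1-driven luciferase reporter | Medium: F12 with 10% serum | Compound dosing: 20 µM single concentration, DMSO 1% | Incubation: Overnight seeding at 37 °C, 6 h compound treatment at 37 °C | Detection: Steady-Glo luminescence read | Read-out basis: % activation of reporter signal versus tunicamycin and DMSO controls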
Dynein transport – inhibitors of GR-EGFP nuclear translocation, primary screen, dynein cargo transport inhibitor project, imaging, high-content, 3617.4 mouse cells; 220,000 compounds, 0.47% hits; AID 1381, 2008; z-score, hits read low; test concentration mostly 20 µM; stimulated with dexamethasone, 1 µM; active compounds read low;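 active means plate z-score of nuclear minus cytoplasmic receptor signal below a set negative limit, without overly bright fluorescence or cell loss, cut at about -3.5 in these data, passing the limit was not always enough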;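 further: z-score of nuclear minus cytoplasmic ring GR-EGFP intensity difference per well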
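Schedule: 48 h induction, then 1 h compound, then 30 min agonist, 37 °C. Buffer or medium: tetracycline-free induction medium containing charcoal-stripped FBS. Reagent: 1.0 µM final dexamethasone stimulus. Evaluation: nuclear versus cytoplasmic GR-EGFP signal, averaged per well. Signal: high-content fluorescence imaging after fixation.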
CHOP inh – inhibitors of CHOP promoter induction, primary screen, cell-based, unfolded protein response, luciferase reporter | CHO-K1 CHOP-promoter luciferase, tunicamycin-induced, 15-18 h | inhibition, % at 10 µM | 220,000 compounds, 3.8% hits | AID 2732, 2010;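 active means compounds that reduced the stress-induced luciferase reporter signal by more than about 70% of percent inhibition, limit read from the data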;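 further: 0% = tunicamycin plus vehicle and 100% = wells without tunicamycin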
B2AR ag CP1 – beta2AR agonists via receptor internalization, confirmation, cell-based, FAP fluorogen, flow cytometry, single point, cherry pick 1 | shares compounds with B2AR ag | Am2.2-beta2AR cells, FAP surface receptor; active compounds read low | percent response (surface receptor), % at 10 µM | 1,100 compounds, 25% hits;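 active means surface receptor percent response at or below 58%, roughly 3 SD from nonfluorescent compounds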
FAP fluor counter – flagged in Am2.2 fluorescence counterscreen for beta-2AR agonists. shares compounds with B2AR ag. Am2.2 cells, FAP fluorogen flow cytometry; active compounds read low. calls only at 10 µM. 1,100 tested, under 10 active. AID 588765;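 active means percent response below a set limit in fluorescence channel 1 and below 50% in channel 8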
* hit, by the source's call; i = inactive; . = no result shown. This excerpt belongs to a sample that is enriched for hits.

SMILES	B2AR ag	pCIP destab	CHOP UPR activ	UPR XBP1 act	Dynein transport	CHOP inh	B2AR ag CP1	FAP fluor counter
CC(C)c1ccc(NC(=O)C(c2ccc3c(c2)OCO3)N2CCC3(CC2)OCCO3)cc1 (stereo unspecified)	8	6	2	-1	-0.16	30	127	i
O=C(NCC1CCCO1)c1ccc(NC(=O)c2cccc([N+](=O)[O-])c2)cc1 (stereo unspecified)	3	-12	2	-2	.	.	.	.
Cc1ccc(-c2csc(N3CCC(C(N)=O)CC3)n2)cc1	1	.	5	3	.	.	.	.
COc1ccc(-n2c(SCC(N)=O)nnc2-c2ccc(NS(=O)(=O)c3ccc(C)cc3)cc2)cc1	55*	-6	-3	-1	-1.1	21	106	i
COc1ccc(NS(=O)(=O)c2cc(NC(=O)c3ccc(C)s3)ccc2N2CCOCC2)cc1	4	-16	-2	-1	1	13	.	.
Nc1nc(Cl)cc(N2CCCC2)n1	0	-15	0	-3	0.24	-17	.	.
COC(=O)c1ccc(C2/C(=C(\O)c3ccc(OC)c(C)c3)C(=O)C(=O)N2c2cc(C)on2)cc1 (stereo unspecified)	-8	6	-1	0	-0.37	11	.	.
CN1CCN(S(=O)(=O)c2ccc(NC(=O)Nc3cccc(Cl)c3)cc2)CC1	21	-4	-2	-2	-0.027	32	.	.
Cc1ccc2nc(-c3ccncc3)cc(-c3ccccc3)c2c1	-3	1	-2	5	-0.5	20	.	.
CCOC(=O)c1nnn(CC(=O)Nc2cccc(Cl)c2C)c1C(=O)OCC	70*	-19	-1	0	-0.51	37	101	i
COc1ccccc1NS(=O)(=O)c1cccc(NC(=O)CCNC(=O)c2ccccc2OC)c1	12	.	-1	-2	.	.	.	.
CCN(CC)S(=O)(=O)c1ccc(NC(=O)Nc2cccc(C(F)(F)F)c2)cc1	10	-1	15	7	1.1	55	.	.
CCC(C)NC(=O)c1c(N)n(/N=C/c2cccnc2)c2nc3ccccc3nc12 (stereo unspecified)	48*	-2	7	17	0.99	-2	84	i
CNC1=C(N(C(C)=O)c2ccc(Br)cc2)C(=O)c2ccccc2C1=O	4	-22	.	.	0.21	-13	.	.
COc1ccc(C(=O)NCCCN2CCN(CCCNC(=O)c3ccc(OC)c(OC)c3)CC2)cc1OC	1	.	-1	-1	.	.	100	i
CCS(=O)(=O)CCn1c([N+](=O)[O-])cnc1C	2	-4	1	-9	-0.56	0	102	i
c1ccc(Nc2nc(NCc3ccco3)c3ccccc3n2)cc1	18	-12	18	21	0.51	47	80	i
CCN(CC)c1ccc([C@H]2[C@@H]3CCCC[C@]3(O)CCN2CC(=O)NCc2ccco2)cc1	23	-6	0	-3	-1	8	126	i
COc1ccc(Oc2cn[nH]c2-c2ccc(O)cc2O)cc1	7	6	-3	2	-0.72	20	.	.
Cc1ccc2c(c1)C(=O)N(CCCCO)C2=O	84*	-2	0	-3	0.24	3	100	i
Cc1cccc(C(=O)NC(=S)NNC(=O)COc2c(C)cccc2C)c1	13	9	-3	-4	2.5	-32	.	.
C=CCc1ccc(OCCOc2ccc(/C=N/n3cnnc3)cc2OCC)c(OC)c1	57*	1	-1	-2	-0.45	50	33*	i
COc1ccc(S(=O)(=O)N(C)CC(=O)N2CCN(c3ccccc3)CC2)cc1	-15	8	1	-1	.	.	124	i
O=C(Nc1ccc(F)c(Cl)c1)c1ccccc1NC(=O)C1CCCCC1C(=O)O (stereo unspecified)	8	.	.	.	.	.	.	.
CC(Nc1nc(N2CCN(S(C)(=O)=O)CC2)nc2ccccc12)c1ccccc1 (stereo unspecified)	-3	-11	-1	0	-0.13	-4	.	.
SMILES	B2AR ag	pCIP destab	CHOP UPR activ	UPR XBP1 act	Dynein transport	CHOP inh	B2AR ag CP1	FAP fluor counter
Cn1c(SCC(=O)n2c3c(c4ccccc42)CCCC3)nnc1-c1ccccc1	-16	5	2	2	-0.71	47	.	.
COc1ccc(NC(=O)COC(=O)C2CCN(S(=O)(=O)c3ccccc3)CC2)cc1Cl	-7	.	0	-4	.	.	.	.
Cc1c(NC(=O)OCCNC(=O)COc2c(Cl)cccc2Cl)sc(=S)n1C	-26	13	0	-4	0.074	9	.	.
Cc1c(CN2CCC(CO)(Cc3cccc(C(F)(F)F)c3)CC2)c2ccccc2n1C	46*	16	0	3	3.2	21	97	i
NC(=O)COC(=O)/C=C/c1cccc(Br)c1	0	22	2	-2	-0.54	-19	.	.
O=C(NCCCN1CCN(CCCNC(=O)c2ccccc2F)CC1)c1ccccc1F	0	-2	-1	1	-0.49	45	113	i
COc1ccc(C2/C=C\CN(Cc3ccc(N(C)C)cc3)CC(=O)N2Cc2ccc(F)cc2)cc1 (stereo unspecified)	97*	3	0	0	0.45	11	27*	i
Cc1ccc(NC(=O)C(c2ccccc2)c2ccccc2)c(O)c1	48*	-2	0	-2	.	.	104	i
O=S(=O)(c1ccc(Br)s1)N1CCN(c2ccc(F)cc2)CC1	1	-14	0	-2	.	.	.	.
CC1Cc2cc(S(=O)(=O)N3CCC(C(=O)NCc4ccco4)CC3)ccc2N1C(=O)C1CCC1 (stereo unspecified)	-21	0	0	-5	.	.	.	.
O=C(NCCCN1CCN(CCCNC(=O)c2ccc3c(c2)OCO3)CC1)c1ccc2c(c1)OCO2	-1	-6	0	0	0.3	-4	103	i
Cc1ccc(N=Nc2c(C)[nH]n(C(N)=S)c2=O)cc1	-4	0	4	2	0.31	17	.	.
COC(=O)C1CN(C(=O)C(C)Oc2ccccc2Cl)c2ccccc2O1 (stereo unspecified)	4	-11	0	1	.	.	.	.
CCN(CC)CCNC(=O)c1cn(CC)c2cc(N3CCN(C)CC3)c(F)cc2c1=O	-7	-3	3	-3	.	.	.	.
